# From ChEMBL document CHEMBL4699656, “Synthesis and structure-activity relationship of coumarins as potent Mcl-1 inhibitors for cancer treatment” (Bioorg Med Chem, 2021)
# Legend:
# [1] = molecular target: Induced myeloid leukemia cell differentiation protein Mcl-1 (Homo sapiens, UniProt Q07820); test: Displacement of FAM-Bid peptide from recombinant N-terminal His6x-tagged human Mcl-1 expressed in Escherichia coli BL21 (DE3) incubated for 30 mins by fluorescence polarization assay
# [2] = tested on: A549; test: Potentiation of taxol-induced cytotoxicity against human A549 cells assessed as fold reduction in taxol IC50 for inhibition of cell viability measured after 48 hrs by SRB assay; assay type: functional
# How it was run: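 A549 cells in RPMI1640 with 10% FBS at 37°C, 5% CO2. Seeded at 6.5 × 10^3 cells/well and allowed to adhere 24 h. Then exposed 48 h to taxol alone or combined with the Mcl-1 inhibitor (0.0001–100 μM). TCA fixation at 4°C, SRB staining, and Tris-solubilized dye read at 570 nm. Growth inhibition taken relative to control. IC50 reported as mean of triplicates.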
# Sequence of Induced myeloid leukemia cell differentiation protein Mcl-1 (Q07820 whole entry): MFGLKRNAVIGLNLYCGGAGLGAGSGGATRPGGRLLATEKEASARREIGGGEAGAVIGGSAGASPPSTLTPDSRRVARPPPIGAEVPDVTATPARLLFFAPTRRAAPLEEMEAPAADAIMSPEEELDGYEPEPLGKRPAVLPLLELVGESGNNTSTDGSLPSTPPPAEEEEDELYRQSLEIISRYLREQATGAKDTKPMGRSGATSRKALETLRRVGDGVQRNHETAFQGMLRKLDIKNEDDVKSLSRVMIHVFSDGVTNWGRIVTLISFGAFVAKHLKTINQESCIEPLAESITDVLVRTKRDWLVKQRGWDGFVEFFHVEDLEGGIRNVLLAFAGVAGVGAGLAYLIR
SMILES,IC50 [1] [µM],Ki [1] [µM],fold change (FC) [2]
O=C(O)Cc1cc(=O)oc2cc(O)c(O)cc12,33.7,9.36,–
O=c1cc(-c2ccccc2)c2cc(O)c(O)cc2o1,3.27,0.65,–
Cc1cc(=O)oc2cc(O)c(Cl)cc12,28.6,5.26,–
O=c1cc(CCl)c2ccc(O)c(O)c2o1,18.6,3.19,–
Cc1cc(=O)oc2c([N+](=O)[O-])c(O)ccc12,26.3,10.8,–
O=c1cc(CO)c2ccc(O)c(O)c2o1,32.2,5.67,–
Cc1cc(=O)oc2c(CN(C)C)c(O)c(O)cc12,7.39,1.46,–
COc1ccc2c(CCl)cc(=O)oc2c1O,30.6,6.59,–
O=c1ccc2cc(O)c(O)c(CN3CCC(O)CC3)c2o1,21.8,4.81,–
COc1ccc2c(CO)cc(=O)oc2c1O,32.9,7.15,–
COc1cc2cc([N+](=O)[O-])c(=O)oc2c([N+](=O)[O-])c1OC,12.2,2.19,–
O=c1cc(CO)c2cc(O)c(O)cc2o1,4.01,0.76,–
CN(C)Cc1c(O)c(O)cc2ccc(=O)oc12,53.6,11.5,–
COc1ccc2ccc(=O)oc2c1O,16.9,7.02,–
[N-]=[N+]=NCc1cc(=O)oc2cc(O)c(O)cc12,34.6,9.17,–
COc1ccc2c(C)cc(=O)oc2c1O,16.9,2.39,–
Cc1cc(=O)oc2c(CN3CCCC3)c(O)c(O)cc12,11.3,2.54,–
Cc1cc(=O)oc2c(CN3CCC(O)CC3)c(O)c(O)cc12,59.2,21.3,–

SMILES,IC50 [1] [µM],Ki [1] [µM],fold change (FC) [2]
CN(C)Cc1c(O)c(O)cc2oc(=O)ccc12,19.9,4.79,–
O=c1ccc2c(CN3CCC(O)CC3)c(O)c(O)cc2o1,14.7,2.77,–
O=c1cc(C(F)(F)F)c2cc(O)c(O)cc2o1,1.21,0.21,>10
O=c1cc(CCl)c2cc(O)c(O)cc2o1,5.82,1.04,–
CCc1cc2c(C)cc(=O)oc2cc1O,30.9,5.47,–
Cc1cc(=O)oc2c(O)c(O)ccc12 [4-METHYLDAPHNETIN],11.2,2.11,–
Cc1cc(=O)oc2cc(O)c(O)cc12 [4-METHYLESCULETIN],6.28,1.19,–
O=c1ccc2cc(O)ccc2o1 [6-HYDROXYCOUMARIN],83.7,23.9,–
O=c1ccc2ccccc2o1 [COUMARIN],24.4,4.06,–
O=c1ccc2ccc(O)c(O)c2o1 [DAPHNETIN],11.8,1.75,–
O=c1ccc2cc(O)c(O)cc2o1 [ESCULETIN],8.77,1.49,–
COc1cc2ccc(=O)oc2c(O)c1O [FRAXETIN],32.1,5.51,–
Cc1cc(=O)oc2cc(O)ccc12 [HYMECROMONE],104,22.1,–
COc1cc2oc(=O)ccc2cc1O [ISOSCOPOLETIN],51.5,15.9,–
COc1cc2ccc(=O)oc2cc1OC [SCOPARONE],25.1,9.54,–
COc1cc2ccc(=O)oc2cc1O [SCOPOLETIN],22.6,13.4,–
O=c1ccc2ccc(O)cc2o1 [UMBELLIFERONE],21,3.81,–
